According to article PMC5652008 (EBioMedicine, 2017):
Marks after values point to notes of the source that are not given here. Square brackets hold non-standard residues; d marks the D form. Peptide text beside a SMILES is read from it. * marks the point of attachment. Succinyl(4-O-cholesteryl) = CC(C)CCC[C@@H](C)[C@H]1CC[C@H]2[C@@H]3CC=C4C[C@@H](OC(=O)CCC(=O)*)CC[C@]4(C)[C@H]3CC[C@]12C; Sta = CC(C)C[C@H](N)[C@@H](O)CC(=O)O; Palmitoyl = CCCCCCCCCCCCCCCC(=O)*

Legend:
[1] = molecular target: T1, BACE1 (Homo sapiens, UniProt P56817); test: Cell-based Aβ lowering IC50 assay
T1 sequence (P56817 46-501): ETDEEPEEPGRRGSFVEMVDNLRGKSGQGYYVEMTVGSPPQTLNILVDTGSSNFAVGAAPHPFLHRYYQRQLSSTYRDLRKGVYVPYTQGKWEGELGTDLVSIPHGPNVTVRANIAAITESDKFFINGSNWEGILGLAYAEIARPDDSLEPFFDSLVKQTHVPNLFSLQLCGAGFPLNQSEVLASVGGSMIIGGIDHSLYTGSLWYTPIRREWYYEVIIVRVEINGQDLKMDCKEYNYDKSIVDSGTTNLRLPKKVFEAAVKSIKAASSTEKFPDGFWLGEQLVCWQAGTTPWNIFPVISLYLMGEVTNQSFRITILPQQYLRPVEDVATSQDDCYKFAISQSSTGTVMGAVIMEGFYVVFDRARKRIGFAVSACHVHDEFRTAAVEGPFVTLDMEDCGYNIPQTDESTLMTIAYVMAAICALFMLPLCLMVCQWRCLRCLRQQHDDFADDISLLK
Summary of the method: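 Test compounds, free or Brain Shuttle-coupled, added in serial dilutions to HEK293 cells stably expressing wild-type human APP695, grown in Iscove's medium with 10% FBS to ~80% confluency. Construct dilution buffers served as control. Overnight at 37 °C, 5% CO2. Supernatant Aβ40 read by AlphaLISA: acceptor beads 1 h, then streptavidin donor beads 30 min, both at RT; emission at 615 nm. Compared with vehicle-treated cells; mean ± SEM.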

[2] = Thermodynamic; type: physicochemical; conditions: phosphate buffer
Summary of the method: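 Equilibrium solubility measured in 0.05 M phosphate buffer, pH 6.5.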

[3] = molecular target: T1, BACE1; test: SPR binding assay on immobilized BACE1
Summary of the method: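 SPR at 18 °C in the immobilization buffer. Peptide titrations used 2-fold dilution steps, run either as single-cycle kinetics (5 concentrations) or multi-cycle kinetics (10 concentrations). Two protein surfaces and an activated/deactivated CM5 reference surface were measured in parallel on one sensor.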

[4] = test system: Aβ production in human stem-cell derived neurons; test: Human neural stem cell-based Aβ40 inhibition assay; conditions: 48 h incubation
Summary of the method: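 Neurons differentiated from SB-AD3 human iPSCs (healthy adult donor fibroblasts) via embryoid bodies and dual SMAD inhibition. Doses 0.128–10,000 nM (three independent differentiations) or 0.001024–80 nM (one differentiation), two technical replicates per dose. Vehicle was histidine/NaCl/1.3 mM hydroxypropyl-β-cyclodextrin for peptides and DMSO for small molecules. Aβ40 read by AlphaLISA at 615 nm, compared with vehicle-treated cells; means ± SEM.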

[5] = pH 6.5, Solubility pH 6.5, Table 1, phosphate buffer 0.05 M

Compound | IC50 [1] [nM] | solubility thermodynamic ([2]; pH 6.5) [µg/mL] | other results
CC(C)C[C@H](NC(=O)[C@H](CC(N)=O)NC(=O)[C@@H](NC(=O)[C@@H](N)CCC(=O)O)C(C)C)[C@@H](O)CC(=O)N[C@H](C(=O)N[C@@H](C)C(=O)N[C@@H](CCC(=O)O)C(=O)N1CCC[C@@H]1C(=O)N[C@@H](CCCCN)C(N)=O)C(C)C [Pep#2, Glu-Val-Asn-Sta-Val-Ala-Glu-DPro-Lys-NH2] (H-EVN[Sta]VAE[dP]K-NH2; N-terminus assumed) | > 40000 | – | –
CC(C)CCC[C@@H](C)[C@H]1CC[C@H]2[C@@H]3CC=C4C[C@@H](OC(=O)CCC(=O)NCCCC[C@H](NC(=O)[C@H]5CCCN5C(=O)[C@H](CCC(=O)O)NC(=O)[C@H](C)NC(=O)[C@@H](NC(=O)C[C@H](O)[C@H](CC(C)C)NC(=O)[C@H](CC(N)=O)NC(=O)[C@@H](NC(=O)[C@@H](N)CCC(=O)O)C(C)C)C(C)C)C(N)=O)CC[C@]4(C)[C@H]3CC[C@]12C [Pep#3, Glu-Val-Asn-Sta-Val-Ala-Glu-DPro-Lys(ε-Chol'ester’)-NH2] (H-EVN[Sta]VAE[dP]K(Succinyl(4-O-cholesteryl))-NH2; N-terminus assumed) | 0.4 | > 3000 | –
CCCCCCCCCCCCCCCC(=O)NCCCC[C@H](NC(=O)[C@H]1CCCN1C(=O)[C@H](CCC(=O)O)NC(=O)[C@H](C)NC(=O)[C@@H](NC(=O)C[C@H](O)[C@H](CC(C)C)NC(=O)[C@H](CC(N)=O)NC(=O)[C@@H](NC(=O)[C@@H](N)CCC(=O)O)C(C)C)C(C)C)C(N)=O [Pep#4, Glu-Val-Asn-Sta-Val-Ala-Glu-DPro-Lys(ε-Palmitoyl)-NH2] (H-EVN[Sta]VAE[dP]K(Palmitoyl)-NH2; N-terminus assumed) | 6 | < 1 | –
CC[C@H](C)[C@H](NC(=O)[C@H](Cc1ccccc1)NC(=O)[C@H](Cc1ccc(O)cc1)NC(=O)[C@@H]1CCCN1C(=O)[C@H](Cc1ccc(O)cc1)NC(C)=O)C(=O)N1CCC[C@H]1C(=O)N[C@@H](CC(C)C)C(N)=O [Pep#5, Ac-Tyr-Pro-Tyr-Phe-Ile-Pro-Leu-NH2] | > 40000 | – | –
CC[C@H](C)[C@H](NC(=O)[C@H](Cc1ccccc1)NC(=O)[C@H](Cc1ccc(O)cc1)NC(=O)[C@@H]1CCCN1C(=O)[C@@H](N)Cc1ccc(O)cc1)C(=O)N1CCC[C@H]1C(=O)N[C@@H](CC(C)C)C(=O)NCC(=O)NCC(=O)NCC(=O)N[C@@H](CCC(=O)O)C(=O)N[C@H](C(=O)N[C@@H](CC(N)=O)C(=O)N[C@@H](CC(C)C)[C@@H](O)CC(=O)N[C@H](C(=O)N[C@@H](C)C(=O)N[C@@H](CCC(=O)O)C(=O)N1CCC[C@@H]1C(=O)N[C@@H](CCCCNC(=O)CCC(=O)O[C@H]1CC[C@@]2(C)C(=CC[C@H]3[C@@H]4CC[C@H]([C@H](C)CCCC(C)C)[C@@]4(C)CC[C@@H]32)C1)C(N)=O)C(C)C)C(C)C [Pep#7, Tyr-Pro-Tyr-Phe-Ile-Pro-Leu-Gly-Gly-Gly-Glu-Val-Asn-Sta-Val-Ala-Glu-DPro-Lys(Chol'ester’)-NH2] | – | – | solubility thermodynamic [2, 5]: < 1 µg/mL
CC[C@H](C)[C@H](NC(=O)[C@H](Cc1ccccc1)NC(=O)[C@H](Cc1ccc(O)cc1)NC(=O)[C@@H]1CCCN1C(=O)[C@@H](N)Cc1ccc(O)cc1)C(=O)N1CCC[C@H]1C(=O)N[C@H](CCCCN)C(=O)NCC(=O)N[C@H](CCCCN)C(=O)NCC(=O)N[C@@H](CCC(=O)O)C(=O)N[C@H](C(=O)N[C@@H](CC(N)=O)C(=O)N[C@@H](CC(C)C)[C@@H](O)CC(=O)N[C@H](C(=O)N[C@@H](C)C(=O)N[C@@H](CCC(=O)O)C(=O)N1CCC[C@@H]1C(=O)N[C@@H](CCCCNC(=O)CCC(=O)O[C@H]1CC[C@@]2(C)C(=CC[C@H]3[C@@H]4CC[C@H]([C@H](C)CCCC(C)C)[C@@]4(C)CC[C@@H]32)C1)C(N)=O)C(C)C)C(C)C [Pep#9, Tyr-Pro-Tyr-Phe-Ile-Pro-DLys-Gly-DLys-Gly-Glu-Val-Asn-Sta-Val-Ala-Glu-DPro-Lys(Chol'ester’)-NH2] | – | – | solubility thermodynamic [2, 5]: > 718 µg/mL
CC[C@H](C)[C@H](NC(=O)[C@H](Cc1ccccc1)NC(=O)[C@H](Cc1ccc(O)cc1)NC(=O)[C@@H]1CCCN1C(=O)[C@@H](N)Cc1ccc(O)cc1)C(=O)N1CCC[C@H]1C(=O)N[C@@H](C)C(=O)NCC(=O)N[C@H](CCCCN)C(=O)NCC(=O)N[C@@H](CCC(=O)O)C(=O)N[C@H](C(=O)N[C@@H](CC(N)=O)C(=O)N[C@@H](CC(C)C)[C@@H](O)CC(=O)N[C@H](C(=O)N[C@@H](C)C(=O)N[C@@H](CCC(=O)O)C(=O)N1CCC[C@@H]1C(=O)N[C@@H](CCCCNC(=O)CCC(=O)O[C@H]1CC[C@@]2(C)C(=CC[C@H]3[C@@H]4CC[C@H]([C@H](C)CCCC(C)C)[C@@]4(C)CC[C@@H]32)C1)C(N)=O)C(C)C)C(C)C [Pep#10, Tyr-Pro-Tyr-Phe-Ile-Pro-Ala-Gly-DLys-Gly-Glu-Val-Asn-Sta-Val-Ala-Glu-DPro-Lys(Chol'ester’)-NH2] (H-YPYFIPAG[dK]GEVN[Sta]VAE[dP]K(Succinyl(4-O-cholesteryl))-NH2; N-terminus assumed) | – | > 2450 | –
CC[C@H](C)[C@H](NC(=O)[C@H](Cc1ccccc1)NC(=O)[C@H](Cc1ccc(O)cc1)NC(=O)[C@@H]1CCCN1C(=O)[C@@H](N)Cc1ccc(O)cc1)C(=O)N1CCC[C@H]1C(=O)N[C@H](CCCCN)C(=O)NCC(=O)N[C@H](CCCCN)C(=O)NCC(=O)N[C@@H](CCC(=O)O)C(=O)N[C@H](C(=O)N[C@@H](CC(N)=O)C(=O)N[C@@H](CC(C)C)[C@@H](O)CC(=O)N[C@H](C(=O)N[C@@H](C)C(=O)N[C@@H](CCC(=O)O)C(=O)N1CCC[C@@H]1C(N)=O)C(C)C)C(C)C [Pep#12, Tyr-Pro-Tyr-Phe-Ile-Pro-DLys-Gly-DLys-Gly-Glu-Val-Asn-Sta-Val-Ala-Glu-DPro-NH2] | – | – | kon ([3]; BACE1 surface, 18 °C, pH 4.5): 1.1–1.3·10^5 1/Ms; Selectivity for BACE1 ([3]; ratio KD(BACE2)/KD(BACE1)): > 15 ^a
CC[C@H](C)[C@H](NC(=O)[C@H](Cc1ccccc1)NC(=O)[C@H](Cc1ccc(O)cc1)NC(=O)[C@@H]1CCCN1C(=O)[C@H](Cc1ccc(O)cc1)NC(=O)CNC(=O)CNC(=O)CN)C(=O)N1CCC[C@H]1C(=O)N[C@H](CCCCN)C(=O)NCC(=O)N[C@H](CCCCN)C(=O)NCC(=O)N[C@@H](CCC(=O)O)C(=O)N[C@H](C(=O)N[C@@H](CC(N)=O)C(=O)N[C@@H](CC(C)C)[C@@H](O)CC(=O)N[C@H](C(=O)N[C@@H](C)C(=O)N[C@@H](CCC(=O)O)C(=O)N1CCC[C@@H]1C(N)=O)C(C)C)C(C)C [Pep#16, Gly-Gly-Gly-Tyr-Pro-Tyr-Phe-Ile-Pro-DLys-Gly-DLys-Gly-Glu-Val-Asn-Sta-Val-Ala-Glu-DPro-NH2] (H-GGGYPYFIP[dK]G[dK]GEVN[Sta]VAE[dP]-NH2; N-terminus assumed) | – | – | Aβ40 production inhibition in HEK293 APP cells ([1]; 16 h / overnight incubation): blocked production of Aβ40; Aβ production inhibition in human stem-cell derived neurons [4]: able to reduce the Aβ production
Ac-YPYFLPISAK-NH2 [Pep#6, Ac-Tyr-Pro-Tyr-Phe-Leu-Pro-Ile-Ser-Ala-Lys-NH2, reference compound] | > 40000 | – | –
